Calls of active or inactive are those of the source. No cut-off for these calls is given here.
Assays:
Histone deacetylase 1 = Histone deacetylase 1 (Homo sapiens, UniProt Q13547); experiment: Inhibition of full length human recombinant C-terminal FLAG-His-tagged HDAC1 expressed in Sf21 cells using RHKK(Ac) as substrate after 60 mins by fluorimetric method
HCT-116 [1] = experiment: Cell cycle arrest in human HCT116 cells assessed as accumulation at sub-G1 phase after 48 hrs by propidium iodide staining-based flow cytometric method; format: functional
Procedure, shortened: (§1)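 HCT116 cells treated 48 h, then fixed overnight in 75% EtOH at -20 °C and washed in cold PBS. They were incubated 30 min at room temperature in 0.1 M phosphate-citric acid buffer (pH 7.8) and stained with propidium iodide buffer containing 0.1% Triton X-100 and RNase A. The sub-G1 fraction was measured by flow cytometry.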

HCT-116 [2] = experiment: Induction of apoptosis in human HCT116 cells assessed as increase in cleaved PARP levels at 1.25 to 2.5 uM after 48 hrs Western blot method; format: functional, cell-based
HCT-116 [3] = experiment: Anticlonogenic activity against human HCT116 cells after 24 hrs by crystal violet staining-based assay; format: functional, cell-based
Procedure, shortened: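 Cells exposed to a range of concentrations or DMSO vehicle for 24 h, washed, trypsinized and replated at 500 cells/well; after 14 days colonies were fixed and stained with 0.5% crystal violet in 70% EtOH. Colonies of more than 50 cells were counted, and survival fraction was taken relative to DMSO control.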

Histone deacetylase 2 = Histone deacetylase 2 (Homo sapiens, UniProt Q92769); experiment: Inhibition of full length human recombinant C-terminal GST-tagged HDAC2 expressed in insect cells using RHKK(Ac) as substrate after 60 mins by fluorimetric method
Homo sapiens [4] = species: Homo sapiens; experiment: Selectivity ratio of IC50 for full length human recombinant C-terminal GST-tagged HDAC2 to IC50 for full length human recombinant N-terminal GST-tagged HDAC6
A549 = experiment: Antiproliferative activity against human A549 cells after 48 hrs by SRB assay; format: functional; settings: A549, 48 h
Procedure, shortened: (§2)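 Cells seeded at 3-5 x 10³ cells/well. A T0 plate was fixed with 10% TCA at drug addition, and the rest were incubated 48 h with compound or DMSO, then TCA-fixed and stained with 0.4% SRB in 1% AcOH. Dye was extracted with 10 mM trizma base and read at 515 nm.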

HCT-116 [5] = experiment: Induction of apoptosis in human HCT116 cells assessed as increase in cleaved caspase 3 levels at 1.25 to 2.5 uM after 48 hrs Western blot method; format: functional, cell-based
HCT-116 [6] = experiment: Antiproliferative activity against human HCT116 cells after 48 hrs by SRB assay; format: functional; settings: HCT-116, 48 h; procedure, shortened: as §2
Homo sapiens [7] = species: Homo sapiens; experiment: Selectivity ratio of IC50 for full length human recombinant C-terminal FLAG-His-tagged HDAC1 to IC50 for full length human recombinant N-terminal GST-tagged HDAC6
[8] = biological target: T1, Protein deacetylase HDAC6 (Homo sapiens, UniProt Q9UBN7); experiment: Inhibition of full length human recombinant N-terminal GST-tagged HDAC6 expressed in Sf9 cells using RHKK(Ac) as substrate after 90 mins by fluorimetric method
T1 sequence (Q9UBN7 whole entry): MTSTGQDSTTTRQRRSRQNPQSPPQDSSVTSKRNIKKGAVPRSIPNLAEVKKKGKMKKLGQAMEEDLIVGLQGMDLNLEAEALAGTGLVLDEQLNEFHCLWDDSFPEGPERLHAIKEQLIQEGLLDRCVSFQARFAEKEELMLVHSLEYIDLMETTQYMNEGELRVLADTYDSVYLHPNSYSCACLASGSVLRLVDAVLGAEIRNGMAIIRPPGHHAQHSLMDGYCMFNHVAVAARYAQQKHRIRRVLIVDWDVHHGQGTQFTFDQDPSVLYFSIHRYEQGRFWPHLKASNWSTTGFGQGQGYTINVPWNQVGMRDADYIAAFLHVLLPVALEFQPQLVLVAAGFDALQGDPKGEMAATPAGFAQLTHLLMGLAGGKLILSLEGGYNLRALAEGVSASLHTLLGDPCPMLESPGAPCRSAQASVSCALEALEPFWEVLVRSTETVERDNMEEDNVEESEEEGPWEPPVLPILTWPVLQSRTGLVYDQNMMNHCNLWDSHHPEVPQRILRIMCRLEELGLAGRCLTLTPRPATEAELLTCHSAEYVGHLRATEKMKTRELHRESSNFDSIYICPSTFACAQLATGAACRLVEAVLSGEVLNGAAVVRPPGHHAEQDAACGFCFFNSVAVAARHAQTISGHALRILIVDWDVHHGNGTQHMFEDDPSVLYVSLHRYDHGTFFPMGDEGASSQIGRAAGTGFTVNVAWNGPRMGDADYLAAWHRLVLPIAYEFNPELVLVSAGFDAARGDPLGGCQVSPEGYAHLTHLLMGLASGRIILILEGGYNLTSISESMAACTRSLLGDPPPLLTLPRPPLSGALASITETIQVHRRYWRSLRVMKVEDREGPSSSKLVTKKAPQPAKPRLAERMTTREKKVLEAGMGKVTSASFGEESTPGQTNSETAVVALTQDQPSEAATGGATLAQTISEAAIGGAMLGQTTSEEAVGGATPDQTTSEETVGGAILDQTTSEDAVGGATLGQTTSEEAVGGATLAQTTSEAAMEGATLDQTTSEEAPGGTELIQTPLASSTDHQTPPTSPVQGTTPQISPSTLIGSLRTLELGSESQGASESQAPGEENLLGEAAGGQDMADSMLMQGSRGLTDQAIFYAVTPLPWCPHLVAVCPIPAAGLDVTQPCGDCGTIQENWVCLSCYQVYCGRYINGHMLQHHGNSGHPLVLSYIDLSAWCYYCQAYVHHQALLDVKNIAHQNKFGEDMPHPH

[9] = biological target: T2, Protein deacetylase HDAC6 (Homo sapiens) (UniProt Q9UBN7); experiment: Inhibition of HDAC6 in human HCT116 cells assessed as upregulation of acetylated tubulin levels at 2.5 uM after 6 hrs by Western blot method; format: cell-based
T2 sequence (whole entry): T1 sequence (Q9UBN7 whole entry)
Procedure, shortened: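 HCT116 cells treated 6 h with compound, then lysates probed by western blot for acetyl-tubulin, with ECL detection.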

PC-3 = experiment: Antiproliferative activity against human PC3 cells after 48 hrs by SRB assay; format: functional; settings: PC-3, 48 h; procedure, shortened: as §2
Homo sapiens [10] = species: Homo sapiens; experiment: Inhibition of class 1 HDAC in human HCT116 cells assessed as upregulation of acetylated histone H3 levels at 2.5 uM after 6 hrs by Western blot method; format: cell-based
HCT-116 [11] = experiment: Cell cycle arrest in human HCT116 cells assessed as accumulation at sub-G1 phase at 5 uM after 48 hrs by propidium iodide staining-based flow cytometric method; format: functional; procedure, shortened: as §1

Sequence of Histone deacetylase 2 (Q92769 whole entry): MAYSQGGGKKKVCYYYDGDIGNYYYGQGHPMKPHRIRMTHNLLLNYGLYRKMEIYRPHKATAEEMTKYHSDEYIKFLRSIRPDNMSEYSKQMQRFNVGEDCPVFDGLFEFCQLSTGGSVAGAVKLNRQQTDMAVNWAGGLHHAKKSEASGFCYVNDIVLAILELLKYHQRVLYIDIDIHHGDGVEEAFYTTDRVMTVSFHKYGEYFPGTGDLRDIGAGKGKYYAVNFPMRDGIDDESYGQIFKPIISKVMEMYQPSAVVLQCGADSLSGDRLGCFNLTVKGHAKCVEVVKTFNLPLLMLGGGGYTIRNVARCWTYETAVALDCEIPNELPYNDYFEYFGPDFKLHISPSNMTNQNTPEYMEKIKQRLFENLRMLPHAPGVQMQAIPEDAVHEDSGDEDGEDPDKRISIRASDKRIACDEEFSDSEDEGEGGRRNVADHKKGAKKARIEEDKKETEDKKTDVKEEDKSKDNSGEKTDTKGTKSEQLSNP
Sequence of Histone deacetylase 1 (Q13547 whole entry): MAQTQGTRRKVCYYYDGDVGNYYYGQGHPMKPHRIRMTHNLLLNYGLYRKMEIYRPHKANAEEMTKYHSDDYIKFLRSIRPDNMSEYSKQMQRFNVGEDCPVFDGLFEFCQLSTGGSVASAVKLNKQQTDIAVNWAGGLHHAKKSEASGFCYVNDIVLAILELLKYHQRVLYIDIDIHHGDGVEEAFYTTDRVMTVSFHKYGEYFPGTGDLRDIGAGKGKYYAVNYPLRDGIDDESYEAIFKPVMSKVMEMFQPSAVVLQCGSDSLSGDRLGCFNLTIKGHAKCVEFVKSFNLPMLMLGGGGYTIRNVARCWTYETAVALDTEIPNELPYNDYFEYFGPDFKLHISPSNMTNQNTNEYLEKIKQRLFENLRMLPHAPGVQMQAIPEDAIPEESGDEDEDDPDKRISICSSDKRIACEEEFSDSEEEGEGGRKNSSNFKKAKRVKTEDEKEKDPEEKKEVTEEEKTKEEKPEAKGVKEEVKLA

Row | Structure (SMILES) | IC50 (Histone deacetylase 1) [µM] | IC50 (Histone deacetylase 2) [µM] | Ratio IC50 (Homo sapiens [4]) | GI50 (A549) [µM] | GI50 (HCT-116 [6]) [µM] | Ratio IC50 (Homo sapiens [7]) | IC50 [8] [µM] | Acetylated tubulin upregulation (qualitative) [9] | GI50 (PC-3) [µM] | Activity (HCT-116 [1]) | Activity (HCT-116 [2]) | Activity (HCT-116 [3]) | Activity (HCT-116 [5]) | Acetylated histone H3 upregulation (qualitative) (Homo sapiens [10]) | Activity (HCT-116 [11])
1 | Cc1c(CN(C)C)c2ccccc2n1Cc1ccc(/C=C/C(=O)NO)cc1 | 2.13 | 2.38 | 24 | 3.69 | 1.26 | 22 | 0.0964 | – | 2.08 | – | – | – | – | – | –
2 | CN(C)Cc1cn(S(=O)(=O)c2cccc(/C=C/C(=O)NO)c2)c2ccccc12 | 1.51 | 1.64 | 18 | 1.87 | 0.54 | 16 | 0.0893 | Active | 1.03 | Dose-dependent effect | Active | Dose-dependent effect | Active | inactive | –
3 | Cc1c(CN(C)C)c2ccccc2n1Cc1ccc(C(=O)NO)cc1 | 9.73 | > 10 | > 1620 | > 5 | > 5 | 1580 | 0.00617 | – | > 5 | – | – | – | – | – | –
4 | CN(C)C(=O)c1cn(S(=O)(=O)c2cccc(/C=C/C(=O)NO)c2)c2ccccc12 | 6.91 | > 10 | > 49 | > 5 | 2.49 | 34 | 0.201 | – | > 5 | – | – | – | – | – | –
5 | CN(C)C(=O)c1cn(Cc2ccc(/C=C/C(=O)NO)cc2)c2ccccc12 | 0.627 | 1.04 | 122 | 3.33 | 0.75 | 73 | 0.0085 | Active | 1.89 | Dose-dependent effect | Active | Dose-dependent effect | Active | inactive | –
6 | CN(C)Cc1cn(Cc2ccc(/C=C/C(=O)NO)cc2)c2ccccc12 | 2.25 | 1.12 | 25 | 3 | 1.39 | 52 | 0.0431 | – | 2.55 | – | – | – | – | – | –
7 | CN(C)C(=O)c1cn(Cc2ccc(C(=O)NO)cc2)c2ccccc12 | 5.72 | > 10 | > 1250 | > 5 | > 5 | 714 | 0.00801 | – | > 5 | – | – | – | – | – | –
8 | CN(C)C(=O)c1cn(S(=O)(=O)c2ccc(/C=C/C(=O)NO)cc2)c2ccccc12 | 2.01 | 1.46 | 135 | > 5 | 2.14 | 186 | 0.0108 | – | 3.1 | – | – | – | – | – | –

More lines, main results first:

Row | IC50 (Histone deacetylase 1) [µM] | IC50 (Histone deacetylase 2) [µM] | Ratio IC50 (Homo sapiens [4]) | GI50 (A549) [µM] | GI50 (HCT-116 [6]) [µM] | Ratio IC50 (Homo sapiens [7]) | IC50 [8] [µM] | Acetylated tubulin upregulation (qualitative) [9] | GI50 (PC-3) [µM] | Structure (SMILES) | Activity (HCT-116 [1]) | Activity (HCT-116 [2]) | Activity (HCT-116 [3]) | Activity (HCT-116 [5]) | Acetylated histone H3 upregulation (qualitative) (Homo sapiens [10]) | Activity (HCT-116 [11])
9 | 1.85 | 1.34 | 15 | 1.92 | 0.5 | 21 | 0.0849 | Active | 1.69 | Cc1c(CN(C)C)c2ccccc2n1S(=O)(=O)c1cccc(/C=C/C(=O)NO)c1 | Dose-dependent effect | Active | Dose-dependent effect | Active | inactive | –
10 | 1.6 | 1.65 | 39 | 2.68 | 0.73 | 38 | 0.0418 | – | 1.69 | CN1CCc2c(c3ccccc3n2Cc2ccc(/C=C/C(=O)NO)cc2)C1 | – | – | – | – | – | –
11 | 4.01 | 1.27 | 20 | 1.56 | 0.55 | 63 | 0.063 | Active | 0.7 | Cc1c(CN(C)C)c2ccccc2n1S(=O)(=O)c1ccc(/C=C/C(=O)NO)cc1 | Dose-dependent effect | Active | Dose-dependent effect | Active | inactive | –
12 | – | – | – | > 5 | > 5 | – | – | – | > 5 | CN1CCc2c(c3ccccc3n2Cc2ccc(C(=O)NO)cc2)C1 [TUBASTATIN A] | – | inactive | – | inactive | – | Active
13 | 7.13 | 12.2 | 562 | > 5 | > 5 | 328 | 0.0217 | – | 3.93 | CN(C)Cc1cn(Cc2ccc(C(=O)NO)cc2)c2ccccc12 | – | – | – | – | – | –
14 | 1.93 | 0.97 | 58 | 1.62 | 0.52 | 115 | 0.0167 | Active | 0.79 | CN(C)Cc1cn(S(=O)(=O)c2ccc(/C=C/C(=O)NO)cc2)c2ccccc12 | Dose-dependent effect | Active | Dose-dependent effect | Active | inactive | –
15 | 2.7 | 3.13 | 16 | 2.45 | 0.64 | 14 | 0.189 | – | 1.84 | CN1CCc2c(c3ccccc3n2S(=O)(=O)c2cccc(/C=C/C(=O)NO)c2)C1 | – | – | – | – | – | –
